According to publication PMC2748767 (Journal of medicinal chemistry, 2009):

Tests used:
carboxypeptidase Y = carboxypeptidase Y (Saccharomyces cerevisiae, UniProt P00729); assay: Carboxypeptidase Y-mediated cleavage monitored by 31P-NMR; format: in vitro ADME; conditions: for conversion by carboxypeptidase Y (in words): d6-acetone and trizma buffer pH 7.6, 31P-NMR; for half-life: yeast, carboxypeptidase Y (isolated enzyme), pH 7.6
How it was run: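 Test compound was dissolved in d6-acetone plus trizma buffer (pH 7.6). A 31P-NMR blank spectrum was recorded for each sample before carboxypeptidase Y was added, and conversion was then followed by 31P-NMR.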

CEM cells = assay: Cytostatic activity in CEM cells; format: cell-based; conditions: Homo sapiens, CCRF-CEM, read-out: Cytostatic activity IC50 CEM
[1] = Hydrolysis of ProTides in tonsil extracts; format: in vitro ADME, human; conditions: data not shown
How it was run: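 Tonsil tissues were washed twice in PBS, resuspended in PBS and homogenised mechanically. The extract was cleared by centrifugation (10 min, 15,000 rpm) and frozen at -20 °C. Test compound (10 μM) was incubated in crude extract at 37 °C for 30, 60 and 120 min. Aliquots were quenched in cold methanol and centrifuged, and supernatants went to reverse-phase C18 HPLC to separate parent from hydrolysis products.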

[2] = Hydrolysis of ProTides in crude CEM cell extracts; format: in vitro ADME, human; conditions: 10 μM, 37 °C; for conversion in CEM cell extracts: within one hour of incubation
How it was run: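 Exponentially growing CEM cells were washed twice in PBS, resuspended in PBS and sonicated. The extract was cleared by centrifugation (10 min, 15,000 rpm) and frozen at -20 °C. Test compound (10 μM) was incubated in crude extract at 37 °C for 30, 60 and 120 min. Aliquots were quenched in cold methanol and centrifuged, and supernatants went to reverse-phase C18 HPLC. Results are given as percent disappearance of intact parent.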

[3] = Stability in human serum monitored by 31P-NMR; format: in vitro ADME; conditions: after 12 h, 37 °C, DMSO/D2O
[4] = Stability in pH 1.0 buffer monitored by 31P-NMR; format: physicochemical
[5] = tested on: thymidine kinase-deficient (TK-) HSV-1 KOS strain resistant to ACV (ACVr); assay: Anti-TK-deficient HSV-1; format: cell-based; conditions: versus HSV-1 and HSV-2
HIV-1 X4LAI.04 = assay: Anti-HIV-1 assay in MT-4 cell cultures; format: cell-based; conditions: HIV-1 X4LAI.04 in MT-4 cells, 3 days, 50% suppression of p24 production

Chain of carboxypeptidase Y (P00729 112-532): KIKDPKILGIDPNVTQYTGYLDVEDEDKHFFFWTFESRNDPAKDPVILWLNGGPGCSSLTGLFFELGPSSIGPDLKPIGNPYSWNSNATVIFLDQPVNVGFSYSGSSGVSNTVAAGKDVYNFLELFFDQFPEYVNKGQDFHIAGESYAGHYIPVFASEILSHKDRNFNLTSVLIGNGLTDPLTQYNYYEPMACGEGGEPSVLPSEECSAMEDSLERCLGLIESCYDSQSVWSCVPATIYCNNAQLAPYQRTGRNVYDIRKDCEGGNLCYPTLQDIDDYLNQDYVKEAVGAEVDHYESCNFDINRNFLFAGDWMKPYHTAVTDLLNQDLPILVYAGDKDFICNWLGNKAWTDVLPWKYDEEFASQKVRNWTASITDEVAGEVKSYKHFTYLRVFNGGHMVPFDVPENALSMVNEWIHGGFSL

Question: Which “conversion by carboxypeptidase Y (in words)” value (carboxypeptidase Y) does the source give for `COC(=O)[C@H](NP(=O)(OCCOCn1cnc2c(=O)[nH]c(N)nc21)Oc1cccc2ccccc12)C(C)C` (some centres unmarked) [Compound 19] here?
Answer: not processed

Question: For `CCCOC(=O)[C@H](C)NP(=O)(OCCOCn1cnc2c(=O)[nH]c(N)nc21)Oc1cccc2ccccc12` (some centres unmarked) [Compound 3], which IC50 (CEM cells) is on record?
Answer: 22 µM

Question: With `CC(C)OC(=O)[C@H](C)NP(=O)(OCCOCn1cnc2c(=O)[nH]c(N)nc21)Oc1ccccc1` (some centres unmarked) [Compound 10] as the compound, how does the “times slower conversion by carboxypeptidase Y than 9” value (carboxypeptidase Y; ratio of half-lives versus compound 9) read?
Answer: ca. 150 times

Question: What about the half-life (carboxypeptidase Y) of the same compound?
Answer: 2760 min

Question: Which IC50 (CEM cells) does the source give for `Nc1nc2c(ncn2COCCOP(=O)(NC(Cc2ccccc2)C(=O)OCc2ccccc2)Oc2ccccc2)c(=O)[nH]1` (centres unmarked) [Compound 15] here?
Answer: 42 µM

Question: Which IC50 (CEM cells) does the source give for `C[C@H](NP(=O)(OCCOCn1cnc2c(=O)[nH]c(N)nc21)Oc1cccc2ccccc12)C(=O)OCc1ccccc1` (stereo partly drawn) [Compound 2, acyclovir-[1-naphthyl(benzoxy-L-alaninyl)] phosphate] here?
Answer: 17 µM

Question: Which half-life (carboxypeptidase Y) does the source give for `C[C@H](NP(=O)(OCCOCn1cnc2c(=O)[nH]c(N)nc21)Oc1ccccc1)C(=O)OCc1ccccc1` (some centres unmarked) [Compound 9] here?
Answer: 17 min

Question: What about the “hydrolysis in tonsil extracts (in words)” value [1] of the same compound?
Answer: efficiently hydrolyse

Question: What about the “conversion in CEM cell extracts” value [2] of the same compound?
Answer: > 95%

Question: What about the “compound still present in human serum” value [3] of the same compound?
Answer: 56%

Question: And the half-life [4]?
Answer: 660 min

Question: For `COC(=O)[C@H](C)NP(=O)(OCCOCn1cnc2c(=O)[nH]c(N)nc21)Oc1ccccc1` (some centres unmarked) [Compound 8], which IC50 (CEM cells) is on record?
Answer: 67 ± 7.8 µM

Question: For `Nc1nc2c(ncn2COCCO)c(=O)[nH]1` [ACV (1), acyclovir], which “loss of activity against thymidine kinase-deficient HSV-1” value [5] is on record?
Answer: > 100 fold

Question: And the “Antiviral Activity EC50 HIV-1 MT4” value (HIV-1 X4LAI.04)?
Answer: inactive

Question: For `C[C@H](NP(=O)(OCCOCn1cnc2c(=O)[nH]c(N)nc21)Oc1cccc2ccccc12)C(=O)OC(C)(C)C` (some centres unmarked) [Compound 6], which “conversion by carboxypeptidase Y (in words)” value (carboxypeptidase Y) is on record?
Answer: no conversion at all

Question: And the “stability in CEM cell extracts (in words)” value ([2]; after a 120 min-incubation period)?
Answer: entirely stable

Question: Which “hydrolysis in tonsil extracts (in words)” value [1] does the source give for `COC(=O)[C@H](C)NP(=O)(OCCOCn1cnc2c(=O)[nH]c(N)nc21)Oc1cccc2ccccc12` (some centres unmarked) [Compound 4] here?
Answer: efficiently hydrolyse

Question: What about the “conversion in CEM cell extracts” value [2] of the same compound?
Answer: 65%

Question: And the IC50 (CEM cells)?
Answer: 57 µM

Question: Which half-life (carboxypeptidase Y) does the source give for `COC(=O)[C@@H](NP(=O)(OCCOCn1cnc2c(=O)[nH]c(N)nc21)Oc1cccc2ccccc12)C(C)C` (some centres unmarked) [Compound 17] here?
Answer: 4320 min
